The target in assay [1] is Ephrin type-A receptor 4 (Homo sapiens) (UniProt P54764). The assay can be described thus: Inhibition of EPHA4 (unknown origin) at 1 uM relative to control; values are per cent of control.
Assay [2] deals with T1, Mitogen-activated protein kinase kinase kinase 7 (Homo sapiens) (UniProt O43318).
T1 sequence (whole entry): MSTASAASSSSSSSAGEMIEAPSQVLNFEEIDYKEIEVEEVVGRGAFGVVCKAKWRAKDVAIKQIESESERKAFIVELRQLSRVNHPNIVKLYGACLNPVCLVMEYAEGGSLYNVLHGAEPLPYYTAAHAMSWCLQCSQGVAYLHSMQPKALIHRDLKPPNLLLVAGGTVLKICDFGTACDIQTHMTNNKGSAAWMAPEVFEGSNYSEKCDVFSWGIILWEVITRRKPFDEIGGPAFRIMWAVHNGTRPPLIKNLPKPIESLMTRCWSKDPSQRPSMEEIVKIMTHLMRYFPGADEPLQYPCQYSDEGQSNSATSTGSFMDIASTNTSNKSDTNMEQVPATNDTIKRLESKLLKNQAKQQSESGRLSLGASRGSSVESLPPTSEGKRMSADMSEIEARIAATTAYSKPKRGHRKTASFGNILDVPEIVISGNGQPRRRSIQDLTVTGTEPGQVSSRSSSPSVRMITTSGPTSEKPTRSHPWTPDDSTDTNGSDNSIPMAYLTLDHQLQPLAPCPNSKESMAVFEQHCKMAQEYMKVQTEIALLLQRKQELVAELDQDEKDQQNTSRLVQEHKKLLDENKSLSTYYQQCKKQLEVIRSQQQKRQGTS
The assay can be described thus: Inhibition of TAK1 (unknown origin) at 1 uM relative to control. To be noted: values are per cent of control. The gist of the method: (§1)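 KinomeSCAN competitive binding panel of 100 kinases; compounds tested at 1 µM in duplicate; read-out is percent […] control.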

For assay [3], the target named is Protein-tyrosine kinase 6 (Homo sapiens) (UniProt Q13882). The assay can be described thus: Inhibition of BRK (unknown origin) at 1 uM relative to control; values are per cent of control.
Sequence of Protein-tyrosine kinase 6 (Homo sapiens) (Q13882 whole entry, looked up): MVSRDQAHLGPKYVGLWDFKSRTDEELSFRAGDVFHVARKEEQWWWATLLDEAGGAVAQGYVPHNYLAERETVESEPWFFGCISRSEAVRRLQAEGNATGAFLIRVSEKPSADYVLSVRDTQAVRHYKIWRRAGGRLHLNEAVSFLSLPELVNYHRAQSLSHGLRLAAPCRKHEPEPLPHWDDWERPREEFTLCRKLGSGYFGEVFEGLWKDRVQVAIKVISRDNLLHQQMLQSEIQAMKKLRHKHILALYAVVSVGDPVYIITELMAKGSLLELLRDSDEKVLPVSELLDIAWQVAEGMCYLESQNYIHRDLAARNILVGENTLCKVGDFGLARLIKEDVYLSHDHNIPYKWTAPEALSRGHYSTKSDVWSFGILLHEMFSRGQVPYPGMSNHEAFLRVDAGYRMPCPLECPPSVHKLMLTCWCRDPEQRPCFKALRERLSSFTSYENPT
Assay [4] concerns the target Tyrosine-protein kinase ABL1 (Homo sapiens) (UniProt P00519). The assay can be described thus: Inhibition of nonphosphorylated ABL1 (unknown origin) at 1 uM relative to control; values are per cent of control.
Assay [5] addresses Cyclin-dependent kinase 18 (Homo sapiens) (UniProt Q07002). The experiment in a line: Inhibition of PCTK3 (unknown origin) at 1 uM relative to control. To be noted: values are per cent of control. In outline:
as §1

The target of assay [6] is T2, Protein kinase C epsilon type (Homo sapiens) (UniProt Q02156).
T2 sequence (whole entry): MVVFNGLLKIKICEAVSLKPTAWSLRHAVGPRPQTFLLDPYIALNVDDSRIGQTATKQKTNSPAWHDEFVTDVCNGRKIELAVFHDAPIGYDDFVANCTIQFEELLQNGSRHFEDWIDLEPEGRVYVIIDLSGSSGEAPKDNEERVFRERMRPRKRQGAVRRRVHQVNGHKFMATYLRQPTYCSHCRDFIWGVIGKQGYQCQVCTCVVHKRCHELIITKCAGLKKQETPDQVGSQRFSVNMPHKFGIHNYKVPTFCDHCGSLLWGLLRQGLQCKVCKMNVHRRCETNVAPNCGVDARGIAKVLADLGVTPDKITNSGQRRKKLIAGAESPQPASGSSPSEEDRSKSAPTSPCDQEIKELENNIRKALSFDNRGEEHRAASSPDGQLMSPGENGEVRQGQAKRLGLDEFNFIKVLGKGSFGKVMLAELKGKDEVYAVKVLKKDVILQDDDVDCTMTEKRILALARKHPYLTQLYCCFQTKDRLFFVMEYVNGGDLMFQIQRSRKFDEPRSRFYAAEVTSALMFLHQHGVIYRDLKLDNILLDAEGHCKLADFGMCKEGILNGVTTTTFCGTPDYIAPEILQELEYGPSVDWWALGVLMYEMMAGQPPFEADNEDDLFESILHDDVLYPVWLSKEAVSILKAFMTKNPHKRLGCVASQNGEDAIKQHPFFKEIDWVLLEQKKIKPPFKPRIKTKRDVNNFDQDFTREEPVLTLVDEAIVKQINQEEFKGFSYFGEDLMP
The assay can be described thus: Inhibition of PRKCE (unknown origin) at 1 uM relative to control. To be noted: values are per cent of control. The gist of the method:
as §1

In assay [7] the target is T3, Ephrin type-B receptor 3 (Homo sapiens) (UniProt P54753).
T3 sequence (whole entry): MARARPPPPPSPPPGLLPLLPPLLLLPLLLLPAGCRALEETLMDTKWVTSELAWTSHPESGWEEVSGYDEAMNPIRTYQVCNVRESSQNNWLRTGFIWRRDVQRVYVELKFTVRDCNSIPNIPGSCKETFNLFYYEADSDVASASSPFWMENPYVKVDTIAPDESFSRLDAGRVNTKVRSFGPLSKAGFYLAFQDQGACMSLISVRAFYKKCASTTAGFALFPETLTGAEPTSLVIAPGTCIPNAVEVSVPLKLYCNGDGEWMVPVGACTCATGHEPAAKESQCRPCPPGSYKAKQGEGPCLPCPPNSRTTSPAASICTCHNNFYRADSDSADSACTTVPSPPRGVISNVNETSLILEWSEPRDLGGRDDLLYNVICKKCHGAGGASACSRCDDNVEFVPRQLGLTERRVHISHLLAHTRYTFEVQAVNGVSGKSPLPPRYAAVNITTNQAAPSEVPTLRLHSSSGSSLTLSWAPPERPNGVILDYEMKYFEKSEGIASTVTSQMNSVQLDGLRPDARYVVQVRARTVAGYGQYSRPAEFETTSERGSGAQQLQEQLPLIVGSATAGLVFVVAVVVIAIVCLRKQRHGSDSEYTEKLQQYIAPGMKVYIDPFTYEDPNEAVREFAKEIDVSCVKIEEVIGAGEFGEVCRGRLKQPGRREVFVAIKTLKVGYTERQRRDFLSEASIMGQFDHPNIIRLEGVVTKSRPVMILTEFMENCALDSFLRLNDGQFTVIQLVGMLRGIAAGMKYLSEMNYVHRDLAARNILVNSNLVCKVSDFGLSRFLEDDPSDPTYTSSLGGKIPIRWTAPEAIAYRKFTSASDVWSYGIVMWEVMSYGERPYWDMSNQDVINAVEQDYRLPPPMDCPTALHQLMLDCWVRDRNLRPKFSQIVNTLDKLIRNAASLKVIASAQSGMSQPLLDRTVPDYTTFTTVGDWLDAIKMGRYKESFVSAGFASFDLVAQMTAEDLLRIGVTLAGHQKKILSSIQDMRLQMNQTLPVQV
The experiment in a line: Inhibition of EPHB3 (unknown origin) at 1 uM relative to control; values are per cent of control.

Sequence of Ephrin type-A receptor 4 (Homo sapiens) (P54764 whole entry): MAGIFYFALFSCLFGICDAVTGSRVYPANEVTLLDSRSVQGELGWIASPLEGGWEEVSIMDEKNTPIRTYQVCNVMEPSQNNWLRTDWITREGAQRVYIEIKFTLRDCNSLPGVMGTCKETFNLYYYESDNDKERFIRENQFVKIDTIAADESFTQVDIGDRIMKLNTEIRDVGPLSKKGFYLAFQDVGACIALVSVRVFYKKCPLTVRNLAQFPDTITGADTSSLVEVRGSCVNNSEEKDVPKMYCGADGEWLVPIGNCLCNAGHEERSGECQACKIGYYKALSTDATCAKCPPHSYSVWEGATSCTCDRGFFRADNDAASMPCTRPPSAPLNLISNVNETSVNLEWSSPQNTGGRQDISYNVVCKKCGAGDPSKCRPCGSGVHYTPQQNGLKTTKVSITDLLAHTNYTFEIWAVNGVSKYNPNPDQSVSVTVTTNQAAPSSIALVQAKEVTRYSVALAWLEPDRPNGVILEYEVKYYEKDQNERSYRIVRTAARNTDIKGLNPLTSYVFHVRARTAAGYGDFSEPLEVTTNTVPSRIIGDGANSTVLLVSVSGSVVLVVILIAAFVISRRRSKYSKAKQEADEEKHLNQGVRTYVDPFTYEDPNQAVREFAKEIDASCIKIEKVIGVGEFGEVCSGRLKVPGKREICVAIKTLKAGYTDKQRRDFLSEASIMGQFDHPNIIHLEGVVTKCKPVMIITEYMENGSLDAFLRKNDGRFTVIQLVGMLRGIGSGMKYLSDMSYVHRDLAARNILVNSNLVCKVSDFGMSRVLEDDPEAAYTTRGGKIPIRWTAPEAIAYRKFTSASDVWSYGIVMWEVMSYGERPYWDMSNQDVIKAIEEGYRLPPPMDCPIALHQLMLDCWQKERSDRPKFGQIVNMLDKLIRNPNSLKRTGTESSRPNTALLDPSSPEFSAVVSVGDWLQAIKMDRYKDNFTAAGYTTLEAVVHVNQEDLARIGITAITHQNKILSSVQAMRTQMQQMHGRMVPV
Sequence of Tyrosine-protein kinase ABL1 (Homo sapiens) (P00519 whole entry): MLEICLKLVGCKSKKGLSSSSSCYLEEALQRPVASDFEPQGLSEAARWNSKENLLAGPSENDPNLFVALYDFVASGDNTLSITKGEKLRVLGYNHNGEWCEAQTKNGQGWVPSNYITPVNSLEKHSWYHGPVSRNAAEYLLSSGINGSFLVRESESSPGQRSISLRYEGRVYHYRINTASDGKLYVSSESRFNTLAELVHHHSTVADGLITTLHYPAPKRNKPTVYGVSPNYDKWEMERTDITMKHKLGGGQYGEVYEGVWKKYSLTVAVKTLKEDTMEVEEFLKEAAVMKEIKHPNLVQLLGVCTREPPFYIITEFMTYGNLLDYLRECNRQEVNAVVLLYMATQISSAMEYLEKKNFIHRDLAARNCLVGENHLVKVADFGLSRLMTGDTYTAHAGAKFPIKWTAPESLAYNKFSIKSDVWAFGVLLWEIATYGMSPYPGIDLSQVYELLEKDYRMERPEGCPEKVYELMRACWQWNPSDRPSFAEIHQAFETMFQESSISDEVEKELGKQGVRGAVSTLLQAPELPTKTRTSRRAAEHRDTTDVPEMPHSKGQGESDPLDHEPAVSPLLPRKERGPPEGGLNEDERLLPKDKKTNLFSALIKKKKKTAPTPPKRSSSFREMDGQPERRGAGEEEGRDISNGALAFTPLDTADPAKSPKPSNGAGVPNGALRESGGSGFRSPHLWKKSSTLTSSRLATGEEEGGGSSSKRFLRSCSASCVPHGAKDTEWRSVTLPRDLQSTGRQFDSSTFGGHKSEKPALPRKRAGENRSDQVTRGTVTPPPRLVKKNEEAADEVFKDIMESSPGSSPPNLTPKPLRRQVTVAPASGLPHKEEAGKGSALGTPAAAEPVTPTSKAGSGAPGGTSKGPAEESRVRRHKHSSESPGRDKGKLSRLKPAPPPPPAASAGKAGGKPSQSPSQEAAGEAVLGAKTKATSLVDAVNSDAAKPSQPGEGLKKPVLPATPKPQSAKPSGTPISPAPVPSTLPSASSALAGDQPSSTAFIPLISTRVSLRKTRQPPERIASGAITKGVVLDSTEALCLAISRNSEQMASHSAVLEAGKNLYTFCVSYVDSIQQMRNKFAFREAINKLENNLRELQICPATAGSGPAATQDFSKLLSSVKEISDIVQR
Sequence of Cyclin-dependent kinase 18 (Homo sapiens) (Q07002 whole entry): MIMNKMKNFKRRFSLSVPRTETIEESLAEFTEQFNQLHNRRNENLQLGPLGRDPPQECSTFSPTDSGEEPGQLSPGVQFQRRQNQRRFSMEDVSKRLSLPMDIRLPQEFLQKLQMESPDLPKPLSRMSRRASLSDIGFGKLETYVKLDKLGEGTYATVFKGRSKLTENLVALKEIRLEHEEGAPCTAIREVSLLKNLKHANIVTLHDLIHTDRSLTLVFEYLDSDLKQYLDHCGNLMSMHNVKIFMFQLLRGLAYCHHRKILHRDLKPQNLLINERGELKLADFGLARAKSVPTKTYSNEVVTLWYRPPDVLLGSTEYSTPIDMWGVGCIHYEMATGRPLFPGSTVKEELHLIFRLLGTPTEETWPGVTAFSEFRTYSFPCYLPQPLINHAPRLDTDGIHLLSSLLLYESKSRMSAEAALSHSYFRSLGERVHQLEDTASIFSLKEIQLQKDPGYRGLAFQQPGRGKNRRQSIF

As for `NC(=O)c1sc(-c2ccnc(N)n2)nc1-c1ccc(Cl)cc1Cl`, the residual activity in assay [1] worked out at 72%; in assay [3], 68%; in assay [4], 100%; in assay [7] it was 86%. In addition, the residual binding, % of control in assay [2] amounted to 34%; in assay [5] it was 100%; in assay [6], 73%.

Take `CCOC(=O)c1sc(-c2ccncc2)nc1O`: the residual activity in assay [1] was 58%; in assay [3], 94%; in assay [4] it was 87%; in assay [7], 71%. Further, the residual binding, % of control in assay [2] turned out to be 65%; in assay [5], 76%; in assay [6] it was 100%.

For `COc1ccc(-c2nc(-c3ccnc(N)n3)sc2C(N)=O)c(Cl)c1`, the residual activity came out at 100% in assay [1], 80% in assay [3], 100% in assay [4] and 97% in assay [7]. The residual binding, % of control in assay [2] worked out at 49%; in assay [5], 100%; in assay [6], 100%.

Values taken from ChEMBL document CHEMBL3259739, “Synthesis and structure-activity relationship of trisubstituted thiazoles as Cdc7 kinase inhibitors” (Eur J Med Chem, 2014).
